PP1 counter = PP1-alpha phosphatase inhibitors, primary screen, counter-screen for PP5 inhibitor project, biochemical, fluorescence, OMFP substrate, single point; purified PP1alpha; hit rate 0.9% among 320,000; Serine/threonine-protein phosphatase PP1-alpha catalytic subunit (Homo sapiens), P62136; AID 2235, 2010; inhibition, % at 6.7 µM;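 active = inhibition above the mean inhibition of all tested compounds plus 3 SD, computed separately for each screening campaign, cut at about 15% in these data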
Target sequence (P62136 whole entry, looked up): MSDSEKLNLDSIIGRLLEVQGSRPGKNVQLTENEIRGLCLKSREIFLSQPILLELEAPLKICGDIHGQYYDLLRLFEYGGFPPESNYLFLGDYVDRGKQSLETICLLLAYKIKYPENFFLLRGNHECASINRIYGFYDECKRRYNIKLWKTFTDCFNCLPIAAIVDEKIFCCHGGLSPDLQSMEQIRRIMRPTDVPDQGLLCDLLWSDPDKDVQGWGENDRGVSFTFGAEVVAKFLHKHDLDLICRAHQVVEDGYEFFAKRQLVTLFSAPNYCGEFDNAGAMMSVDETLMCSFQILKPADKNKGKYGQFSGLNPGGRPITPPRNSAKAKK
ZTA DNA inh = counter-screen for EBNA-1 inhibitors: inhibitors of Epstein-Barr virus ZTA; P03206; ZTA-DNA binding, fluorescence polarization; inhibition, % at 11 µM; hit rate 0.15% among 320,000; in the data active = inhibition above about 33%
Target sequence (P03206 whole entry, looked up): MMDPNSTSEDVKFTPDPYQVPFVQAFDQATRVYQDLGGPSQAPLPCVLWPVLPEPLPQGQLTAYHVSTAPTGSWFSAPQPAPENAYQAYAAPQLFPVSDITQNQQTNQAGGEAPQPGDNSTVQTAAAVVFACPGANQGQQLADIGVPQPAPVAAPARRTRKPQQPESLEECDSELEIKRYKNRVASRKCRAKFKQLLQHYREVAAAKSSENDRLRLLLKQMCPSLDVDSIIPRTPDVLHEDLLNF
core dimer inh = inhibitors of HCV core protein dimerization, primary screen, biochemical, TR-FRET, high-throughput. TR-FRET GST/Flag-core106 dimerization, 1536-well. inhibition, % at 5 µM. hit rate 0.33% among 300,000. AID 1899, 2009;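 active = inhibition above the mean of all tested compounds plus 3 SD, set per screening campaign, cut at about 45% in these data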
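test system = GST/Flag-tagged HCV core106 proteins | probe or stimulus = Eu donor and XL665 acceptor anti-tag antibodies | times = compound-protein-antibody incubation 4 h at 22.5 °C | signal = TR-FRET, excitation 340 nm, emission 617 and 671 nm | measure = percent inhibition of core106 dimerization signal | controls = wells lacking GST-core106 and wells with excess unlabelled core106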
EBNA-1 inh = EBNA-1 DNA-binding inhibitors, primary screen, biochemical, fluorescence polarization. inhibition, % at 14.8 µM. hit rate 0.34% among 300,000. AID 1950, 2009; in the data active = inhibition above about 28%
HCV NS3 hel inh = inhibitors of HCV NS3 helicase, primary screen, biochemical, Cy5 molecular beacon fluorescence; NS3 helicase DNA unwinding; Hepatitis C virus NS3 helicase; hit rate 0.56% among 290,000; inhibition, % at 10.9 µM;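 active = inhibition above the mean of all tested compounds plus 3 SD, set per campaign, cut at about 35% in these data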;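 also: 0% = DMSO wells and 100% = thioflavine S control wells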
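System: HCV NS3 helicase fragment; control set: DMSO and thioflavine S; technique: Cy5 fluorescence at 0 and 60 min, beacon hairpin quenching; reagent: beacon DNA duplex substrate plus ATP; replicates: singlicate; schedule: 1 h reaction at 25 °C, ATP-initiated; medium: MOPS buffer pH 6.5 with MgCl2, DTT, Tween20, BSA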
An asterisk follows results filed as active; . = not tested or not shown. Most compounds without a hit are left out; they make up all but 1.9% or so of the library.

SMILES	PP1 counter	ZTA DNA inh	core dimer inh	EBNA-1 inh	HCV NS3 hel inh
Cc1c(S(=O)(=O)N2CCN(c3ccccc3)CC2)c(=O)n(C)c(=O)n1C	1	-5	-1	7	6
O=C(C1=C(O)C(=O)N(Cc2ccco2)C1c1cccc([N+](=O)[O-])c1)c1ccco1 (stereo not given)	3	-2	8	6	30
COCCn1cnnc1SCC(=O)c1ccc(S(=O)(=O)N2CCCC2)cc1	1	-2	54*	-8	-1
Cc1cccc(N(CC(=O)NCc2ccc(F)cc2)C(=O)c2ccco2)c1	1	9	2	-23	1
N=C1S/C(=C\c2cccc3ccccc23)C(=O)N1c1ccc(F)cc1	17*	1	15	9	-4
O=C(O)c1ccccc1C(=O)Nc1cccc([N+](=O)[O-])c1	1	19	-1	17	6
CCN(C(=O)CN1C(=O)S/C(=C\C=C\c2ccccc2)C1=O)C1CCS(=O)(=O)C1 (stereo not given)	14	-1	46*	0	-15
Cc1ccccc1-n1nc2c(c1NC(=O)COc1ccc(Cl)cc1)CS(=O)C2 (stereo not given)	-1	3	8	0	-1
CCOc1ccc(N2Cc3ccccc3C2)cc1	7	15	44	-3	8
COc1ccc(NC(=O)Nc2nnc(CC(=O)NCc3ccccc3)s2)cc1	16*	-28	-3	13	5
Cc1ccc2nc(NC(=O)c3ccc(N4C(=O)CCC4=O)cc3)sc2c1	2	2	48*	35*	2
COc1ccc(O[C@H]2C=C[C@@H](c3ccccc3)O[C@@H]2CO/N=C(\C)CCN2CCc3nc(-c4ccccc4)c(-c4ccccc4)cc3C2)cc1	19*	3	15	-3	-38
Cc1nnc(SCC(=O)Nc2nsc(-c3ccccc3)n2)s1	0	-4	-4	-4	-2
O=C(C1=C(O)C(=O)N(CCCN2CCOCC2)C1c1ccc(Cl)cc1)c1cc2ccccc2o1 (stereo not given)	16*	11	2	-13	8
C#CCSc1nsc(SCC#C)c1C#N	1	-3	63*	3	7
C/C=C(\C)CN1CCCC(N(C)CCc2ccc(OC)c(OC)c2)C1 (stereo not given)	0	-7	0	2	8
NC(N)=N/N=C/c1ccc(OCc2ccccc2Cl)cc1	17*	-13	-2	-13	-87
Cc1nn(C)cc1-c1csc(N)n1	3	-8	-16	6	7
Cc1sc2nc(C(C)C)nc(SCC(=O)NC3CC3)c2c1C	3	69*	-3	129*	5
CC1(C)C(/C=C/C=C/C=C/C=C2\N(CCCCS(=O)(=O)O)c3ccc4ccccc4c3C2(C)C)=[N+](CCCCS(=O)(=O)[O-])c2ccc3ccccc3c21	59*	61*	69*	51*	.
O=C(Nc1nc(-c2ccccc2)cs1)C1CCCN(S(=O)(=O)c2cccc([N+](=O)[O-])c2)C1 (stereo not given)	1	-6	46*	-10	-2
COc1cc(/C=N/NC(=O)/C(=C\c2ccc([N+](=O)[O-])cc2)NC(=O)c2ccccc2)cc(OC)c1O	3	6	-1	-10	-5
Oc1ccc(N=Nc2ccc3c(c2)OCCO3)c2ncccc12	16*	5	-3	-9	5
CCCOc1ccc(OCCSc2ncccn2)cc1	16*	-24	-4	-6	-7
O=C(CN(C(=O)CSc1nc2ccccc2o1)c1ccccc1F)NC1CCCCC1	-1	-34	1	-1	-7
SMILES	PP1 counter	ZTA DNA inh	core dimer inh	EBNA-1 inh	HCV NS3 hel inh
O=C(c1ccccc1F)N1CCN(C(=O)C(c2ccccc2)c2ccccc2)CC1	0	-3	7	0	-5
CCCOc1ccc2cc(C(=O)NCc3ccccc3)c(=O)oc2c1	3	11	58*	9	-1
CN(C)S(=O)(=O)c1ccc(C(=O)NCc2nnc(SCC(=O)c3ccccc3)o2)cc1	0	-7	5	-8	6
Cc1nc2ccc(NC(=O)c3ccc(Cl)c(NC(=O)c4cccs4)c3)cc2s1	2	-4	48*	-7	-5
COc1ccccc1CNC(=O)c1ccc(NC2=NC3CS(=O)(=O)CC3S2)cc1 (stereo not given)	2	-11	-11	-2	1
O=C(O)CCCN1C(=O)C2C3CC(C2C1=O)C1C(c2ccccc2)c2sc(=O)[nH]c2SC31 (stereo not given)	-4	5	9	14	-4
O=C(Cn1cncc1-c1ccc([N+](=O)[O-])cc1)Nc1cccc2ccccc12	21*	-22	5	-11	-18
CCCNC(=O)c1ccc(N2CCC3(CC2)CC(c2cccc(Br)c2)=NO3)c(NC(=O)c2cccc(C)c2)c1	16*	-4	5	3	.
Cc1c(NC(=O)c2ccc(-c3ccccc3)cc2)cccc1C(=O)O	1	-3	1	-3	8
O=C(NNC(=S)NC(=O)c1ccccc1[N+](=O)[O-])c1ccccc1[N+](=O)[O-]	7	14	2	3	0
CC(=O)c1cccc(NC(=O)CSc2nc(=O)n(CCN3CCOCC3)c3c2CCC3)c1	-3	-9	-3	-2	.
Cc1csc(NC(=O)c2ccc(Cl)nc2)n1	-5	-1	8	-3	-1
O=C(Nc1ccc(Cl)c([N+](=O)[O-])c1)c1cnccn1	0	-2	55*	1	-1
CC(=O)NC(c1cc(Cl)c2cccnc2c1O)C(C)C (stereo not given)	1	5	.	.	.
CCc1nnc(NC(=O)C2Cc3ccccc3CN2S(=O)(=O)c2c(C)c(C)cc(C)c2C)s1 (stereo not given)	17*	-2	18	6	-4
CCC(C)N(C(=O)CN1C(=O)NC2(CCc3ccccc32)C1=O)C1CCS(=O)(=O)C1 (stereo not given)	-4	-3	.	.	.
Cn1c(SCC(=O)NC(=O)NCc2ccco2)nnc1-c1ccccc1	-7	10	57*	-10	7
CC1=CN2C(=N)/C(=C/c3ccco3)C(=O)N=C2S1	0	-8	-14	-11	6
COc1ccc2nc(NC(=O)CSc3ccccc3)sc2c1	2	-4	13	4	-9
